Experiment [1] concerns the target T1, Glutamine synthetase, chloroplastic (Zea mays) (UniProt P25462).
T1 sequence (whole entry): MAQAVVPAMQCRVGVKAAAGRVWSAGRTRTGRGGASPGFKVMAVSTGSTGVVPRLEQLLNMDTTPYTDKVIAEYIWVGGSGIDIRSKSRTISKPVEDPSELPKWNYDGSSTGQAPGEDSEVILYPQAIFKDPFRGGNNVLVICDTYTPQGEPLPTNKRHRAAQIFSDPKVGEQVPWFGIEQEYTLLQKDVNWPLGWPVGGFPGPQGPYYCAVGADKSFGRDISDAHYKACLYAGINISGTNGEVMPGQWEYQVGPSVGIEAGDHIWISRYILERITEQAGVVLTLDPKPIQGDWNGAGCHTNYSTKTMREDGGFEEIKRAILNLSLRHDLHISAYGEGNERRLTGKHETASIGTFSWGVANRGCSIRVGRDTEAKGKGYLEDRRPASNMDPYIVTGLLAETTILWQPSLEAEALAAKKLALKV
In words: Inhibition of Zea mays cv. Jeff (maize) leaf glutamine synthetase using L-glutamate as substrate assessed as inorganic phosphate production at 1 mM after 20 min by malachite green assay relative to control.

Experiment [2] addresses T2, Glutamine synthetase, chloroplastic (Zea mays, UniProt P25462).
T2 sequence (P25462 whole entry): T1 sequence (whole entry)
Briefly: Inhibition of Zea mays cv. Jeff (maize) leaf glutamine synthetase using L-glutamate as substrate assessed as inorganic phosphate production after 20 min by malachite green assay relative to control. Summed up: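 GS purified from three-leaf-stage maize seedling leaves by ammonium sulfate, DEAE-Sephacel, Reactive Blue flow-through and Mono-Q steps. Inhibitor adjusted to pH 7.4 with KOH, 0.001–5 mM; IC50 by probit method.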

The target of experiment [3] is T2, Glutamine synthetase, chloroplastic. In words: Un-competitive inhibition of Zea mays cv. Jeff (maize) leaf glutamine synthetase using ATP as substrate Lineweaver-Burk plot analysis. An outline of the steps:
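With purified maize leaf GS in the biosynthetic assay (Pi by malachite green, 35 °C), ATP was varied at seven levels from 0.2 to 1 mM with L-glutamate fixed at 50 mM. Four inhibitor levels, 0.5- to 3-fold the I50, each at least in triplicate. Lineweaver–Burk plots were used, and Ki came from Dixon replots. Values are means ± SEM.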

The target is the same in experiment [4]. In words: Non-competitive inhibition of Zea mays cv. Jeff( maize) leaf glutamine synthetase using L-glutamate as substrate Lineweaver-Burk plot analysis.

Molecules are shown by their SMILES.

Data on 24 compounds can be found in ChEMBL document CHEMBL3044622, “Effectiveness and mode of action of phosphonate inhibitors of plant glutamine synthetase” (Pest Manag Sci, 2010).

Turning to `COc1cccc(C(N)P(=O)(O)O)c1OC` (centres undefined), the inhibition (commonly the change of the read-out against control, counted positive when it falls) in experiment [1] was -1.2%.
On to `O=P(O)(O)C(O)c1ccccc1Cl` (centres undefined) [(2-CHLOROPHENYL)(HYDROXY)METHYLPHOSPHONIC ACID], for which the 50% inhibitory concentration (IC50) (in general, the point on the concentration scale where inhibition reaches its midpoint) in experiment [2] came out at 6610 µM. In experiment [1], the inhibition turned out to be 27%.
Regarding `O=P(O)(O)C(O)c1cccc(Cl)c1` (centres undefined), the inhibition in experiment [1] amounted to 12.3%.
`O=P(O)(O)C(O)c1ccc(Cl)cc1` (centres undefined): the inhibition in experiment [1] came to 8.3%.
Take `O=P(O)(O)C(Nc1ccc(Cl)cc1Cl)P(=O)(O)O` [2,4-DICHLOROPHENYLAMINOMETHYLENEBISPHOSPHONIC ACID]: in experiment [2], the IC50 was 21.2 µM. In addition, in experiment [1], the inhibition was found to be 79.7%.
With `NC(c1cccc(Cl)c1Cl)P(=O)(O)O` (centres undefined) [AMINO(2,3-DICHLOROPHENYL)METHYLPHOSPHONIC ACID], the IC50 in experiment [2] came out at 1050 µM. For the same compound, in experiment [1], the inhibition amounted to 47.7%.
Regarding `Cc1cc(C)cc(NC(P(=O)(O)O)P(=O)(O)O)c1` [3,5-DIMETHYLPHENYLAMINOMETHYLENEBISPHOSPHONIC ACID], the figures for the Ki in experiment [3] and in experiment [4] were 55 µM and 53 µM, respectively. The IC50 in experiment [2] amounted to 56 µM. Further, the inhibition in experiment [1] was 67.5%.
Regarding `NC(c1ccccc1Br)P(=O)(O)O` (centres undefined) [AMINO(2-BROMOPHENYL)METHYLPHOSPHONIC ACID], the half-maximal inhibitory concentration (IC50) in experiment [2] stood at 4100 µM. For the same compound, the inhibition in experiment [1] is 42.5%.
Take `O=P(O)(O)C(O)c1ccc(Cl)cc1Cl` (centres undefined) [(2,4-DICHLOROPHENYL)(HYDROXY)METHYLPHOSPHONIC ACID]: the IC50 in experiment [2] is 4830 µM. Also, the inhibition in experiment [1] came out at 31.9%.
In the same order, the values of `O=P(O)(O)C(Nc1ccc(Cl)cc1)P(=O)(O)O` [(4-CHLOROPHENYLAMINO)METHYLENEDIPHOSPHONIC ACID] are 21 µM and 79.1%.
Take `O=P(O)(O)C(O)c1c(Cl)cccc1Cl` (centres undefined): in experiment [1], the inhibition was determined as 10.7%.
Regarding `NC(c1ccccc1Cl)P(=O)(O)O` (centres undefined) [AMINO(2-CHLOROPHENYL)METHYLPHOSPHONIC ACID], the concentration for half-maximal inhibition (IC50) in experiment [2] was found to be 5810 µM. Further, the inhibition in experiment [1] came to 36.3%.
`NC(c1ccccc1F)P(=O)(O)O` (centres undefined) [AMINO(2-FLUOROPHENYL)METHYLPHOSPHONIC ACID]: in experiment [2], the IC50 turned out to be 10100 µM. In addition, in experiment [1], the inhibition amounted to 26.7%.
With `NC(c1cccc(Cl)c1)P(=O)(O)O` (centres undefined), the inhibition in experiment [1] is 8.1%.
`NC(c1ccccc1)P(=O)(O)O` (centres undefined): the inhibition in experiment [1] is 13.6%.
For `O=P(O)(O)C(Nc1cccc(Cl)c1Cl)P(=O)(O)O` [2,3-DICHLOROPHENYLAMINOMETHYLENEBISPHOSPHONIC ACID], in experiment [2], the IC50 was determined as 12.8 µM. For the same compound, the inhibition in experiment [1] worked out at 84.9%.
On the same counts, the results for `O=P(O)(O)C(Nc1cc(Cl)ccc1Cl)P(=O)(O)O` [2,5-DICHLOROPHENYLAMINOMETHYLENEBISPHOSPHONIC ACID] are 39.2 µM and 79.1%.
As for `O=P(O)(O)C(O)c1cccc(Cl)c1Cl` (centres undefined) [(2,3-DICHLOROPHENYL)(HYDROXY)METHYLPHOSPHONIC ACID], the IC50 in experiment [2] worked out at 1160 µM. Further, the inhibition in experiment [1] was found to be 47.2%.
For `NC(c1cccc(F)c1)P(=O)(O)O` (centres undefined), the inhibition in experiment [1] worked out at 7.9%.
For the compound `O=P(O)(O)C(Nc1c(Cl)cccc1Cl)P(=O)(O)O` [2,6-DICHLOROPHENYLAMINOMETHYLENEBISPHOSPHONIC ACID], the 50% inhibitory concentration (IC50) in experiment [2] came to 15 µM. Also, the inhibition in experiment [1] stood at 81.1%.
On to `NC(c1ccc(Cl)cc1Cl)P(=O)(O)O` (centres undefined) [AMINO(2,4-DICHLOROPHENYL)METHYLPHOSPHONIC ACID], for which the IC50 in experiment [2] was found to be 2610 µM. In addition, the inhibition in experiment [1] was 40.7%.
Regarding `O=P(O)(O)C(O)c1ccc(Cl)c(Cl)c1` (centres undefined), the inhibition in experiment [1] amounted to 14.6%.
For `O=P(O)(O)C(Nc1cc(Cl)cc(Cl)c1)P(=O)(O)O` [(3,5-DICHLOROPHENYLAMINO)METHYLENEDIPHOSPHONIC ACID], the Ki (as a rule, a measure of affinity in units of concentration, obtained from inhibition or displacement) in experiment [3] turned out to be 6.4 µM; in experiment [4], 7.2 µM. The IC50 in experiment [2] was found to be 7.6 µM. Further, the inhibition in experiment [1] was found to be 86.3%.
In the case of `O=P(O)(O)C(Nc1ccc(Cl)c(Cl)c1)P(=O)(O)O` [3,4-DICHLOROPHENYLAMINOMETHYLENEBISPHOSPHONIC ACID], the IC50 in experiment [2] was 31.9 µM. Moreover, the inhibition in experiment [1] worked out at 73.8%.
